Laboratory results: ChEMBL document CHEMBL5724801, “EUbOPEN Chemogenomics Library - Multiplex” (2024)
Values joined by “and” are separate entries in the source; they are usually repeats but may differ in a detail not shown here. Identical values can stand only once.

Test system: Fibroblast
Assay: Multiplex assay against human fibroblast
Format: toxicity, cell-based
Method in brief: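 Imaging took place on a CQ1 microscope at 37°C and 5% CO2 once compound had been added to live cells stained at seeding with Hoechst33342, BioTracker Green Microtubule Cytoskeleton Dye, MitoTracker Red and Annexin V Alexa Fluor 680. CellPathfinder machine-learning gating classed cells as Hoechst high-intensity objects or normal cells, classed normal cells as having healthy, pyknosed or fragmented nuclei, and classed pyknosed cells as mitotic or apoptotic. Tubulin, mitochondrial-mass and membrane-permeability phenotypes are per cents of the healthy-nucleus cells.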

[1] = 12 h, 1 µM, compound concentration 1 uM
[2] = 12 h, 10 µM, compound concentration 10 uM
[3] = 24 h, 1 µM, compound concentration 1 uM
[4] = 24 h, 10 µM, compound concentration 10 uM
[5] = 48 h, 1 µM, compound concentration 1 uM
[6] = 48 h, 10 µM, compound concentration 10 uM

O=C(NCc1cccc(O)c1)Nc1nc(-c2ccncc2)cs1
Population Apoptotic (%) [1]: 12.12% and 27.78% | Population Healthy Nuclei (%) [1]: 41.38% and 76.34% | Population Hoechst High Intensity Objects (%) [1]: 0% | Population Membrane Permeable-Phenotype (%) [1]: 4.17% and 1.41% | Population Mitochondria Different-Phenotype (%) [1]: 6.94% and 9.15% | Population Mitotic Cells (%) [1]: 87.88% and 72.22% | Population Normal (%) [1]: 100% | Population Pyknosed Nuclei (%) [1]: 37.93% and 19.35% | Population Tubulin-Different-Phenotype (%) [1]: 8.33% and 6.34% | Total Cell Count [1]: 174 and 186 | Population Apoptotic (%) [2]: 9.52% and 18.18% | Population Fragmented Nuclei (%) [2]: 11.37% and 4.05% | Population Healthy Nuclei (%) [2]: 38.86% and 61.26% | Population Hoechst High Intensity Objects (%) [2]: 0% | Population Membrane Permeable-Phenotype (%) [2]: 7.32% and 2.21% | Population Mitochondria Different-Phenotype (%) [2]: 15.85% and 13.97% | Population Mitotic Cells (%) [2]: 90.48% and 81.82% | Population Normal (%) [2]: 100% | Population Pyknosed Nuclei (%) [2]: 49.76% and 34.68% | Population Tubulin-Different-Phenotype (%) [2]: 13.41% and 29.41% | Total Cell Count [2]: 211 and 222 | Population Apoptotic (%) [3]: 25.49% and 48.15% | Population Healthy Nuclei (%) [3]: 53.67% and 81.31% | Population Hoechst High Intensity Objects (%) [3]: 0% | Population Membrane Permeable-Phenotype (%) [3]: 3.16% and 0.62% | Population Mitochondria Different-Phenotype (%) [3]: 12.63% and 6.83% | Population Mitotic Cells (%) [3]: 74.51% and 51.85% | Population Normal (%) [3]: 100% | Population Pyknosed Nuclei (%) [3]: 28.81% and 13.64% | Population Tubulin-Different-Phenotype (%) [3]: 11.58% and 6.21% | Total Cell Count [3]: 177 and 198 | Population Apoptotic (%) [4]: 13.79% and 23.26% | Population Fragmented Nuclei (%) [4]: 8.5% and 3.62% | Population Healthy Nuclei (%) [4]: 48% and 76.92% | Population Hoechst High Intensity Objects (%) [4]: 0% | Population Membrane Permeable-Phenotype (%) [4]: 0% and 2.94% | Population Mitochondria Different-Phenotype (%) [4]: 7.29% and 8.82% | Population Mitotic Cells (%) [4]: 86.21% and 76.74% | Population Normal (%) [4]: 100% | Population Pyknosed Nuclei (%) [4]: 43.5% and 19.46% | Population Tubulin-Different-Phenotype (%) [4]: 17.71% and 29.41% | Total Cell Count [4]: 200 and 221 | Population Apoptotic (%) [5]: 55.56% and 38.46% | Population Fragmented Nuclei (%) [5]: 16.05% and 5.73% | Population Healthy Nuclei (%) [5]: 72.84% and 87.5% | Population Hoechst High Intensity Objects (%) [5]: 0% | Population Membrane Permeable-Phenotype (%) [5]: 0.85% and 0.6% | Population Mitotic Cells (%) [5]: 44.44% and 61.54% | Population Normal (%) [5]: 100% | Population Pyknosed Nuclei (%) [5]: 11.11% and 6.77% | Population Tubulin-Different-Phenotype (%) [5]: 3.39% and 6.55% | Total Cell Count [5]: 162 and 192 | Population Apoptotic (%) [6]: 16.67% and 18.42% | Population Healthy Nuclei (%) [6]: 74.44% and 81.61% | Population Hoechst High Intensity Objects (%) [6]: 0% | Population Membrane Permeable-Phenotype (%) [6]: 0.6% and 1.65% | Population Mitochondria Different-Phenotype (%) [6]: 12.05% and 3.3% | Population Mitotic Cells (%) [6]: 83.33% and 81.58% | Population Normal (%) [6]: 100% | Population Pyknosed Nuclei (%) [6]: 13.45% and 17.04% | Total Cell Count [6]: 223

Nc1nccc(-c2ccn3c(N)nccc23)n1
Population Apoptotic (%) [1]: 13.51% and 18.75% | Population Healthy Nuclei (%) [1]: 61.49% and 82.11% | Population Hoechst High Intensity Objects (%) [1]: 0% | Population Membrane Permeable-Phenotype (%) [1]: 5.05% and 4.47% | Population Mitochondria Different-Phenotype (%) [1]: 4.04% and 6.7% | Population Mitotic Cells (%) [1]: 86.49% and 81.25% | Population Normal (%) [1]: 100% | Population Pyknosed Nuclei (%) [1]: 22.98% and 14.68% | Population Tubulin-Different-Phenotype (%) [1]: 7.07% and 20.11% | Total Cell Count [1]: 161 and 218 | Population Apoptotic (%) [2]: 10.71% and 9.09% | Population Fragmented Nuclei (%) [2]: 8.62% and 3.03% | Population Healthy Nuclei (%) [2]: 75.29% and 82.68% | Population Hoechst High Intensity Objects (%) [2]: 0% | Population Membrane Permeable-Phenotype (%) [2]: 8.4% and 3.14% | Population Mitochondria Different-Phenotype (%) [2]: 6.87% and 7.33% | Population Mitotic Cells (%) [2]: 89.29% and 90.91% | Population Normal (%) [2]: 100% | Population Pyknosed Nuclei (%) [2]: 16.09% and 14.29% | Population Tubulin-Different-Phenotype (%) [2]: 9.16% and 16.75% | Total Cell Count [2]: 174 and 231 | Population Apoptotic (%) [3]: 15.56% and 14.81% | Population Fragmented Nuclei (%) [3]: 8.38% and 5.44% | Population Healthy Nuclei (%) [3]: 68.06% and 83.26% | Population Hoechst High Intensity Objects (%) [3]: 0% | Population Membrane Permeable-Phenotype (%) [3]: 0.77% and 2.51% | Population Mitochondria Different-Phenotype (%) [3]: 2.31% and 2.51% | Population Mitotic Cells (%) [3]: 84.44% and 85.19% | Population Normal (%) [3]: 100% | Population Pyknosed Nuclei (%) [3]: 23.56% and 11.3% | Population Tubulin-Different-Phenotype (%) [3]: 13.08% and 16.58% | Total Cell Count [3]: 191 and 239 | Population Apoptotic (%) [4]: 6.98% and 4.35% | Population Fragmented Nuclei (%) [4]: 9.95% and 3.5% | Population Healthy Nuclei (%) [4]: 69.67% and 87.55% | Population Hoechst High Intensity Objects (%) [4]: 0% | Population Membrane Permeable-Phenotype (%) [4]: 4.76% and 5.33% | Population Mitochondria Different-Phenotype (%) [4]: 5.44% and 2.22% | Population Mitotic Cells (%) [4]: 93.02% and 95.65% | Population Normal (%) [4]: 100% | Population Pyknosed Nuclei (%) [4]: 20.38% and 8.95% | Population Tubulin-Different-Phenotype (%) [4]: 16.33% and 21.33% | Total Cell Count [4]: 211 and 257 | Population Apoptotic (%) [5]: 22.73% and 26.09% | Population Fragmented Nuclei (%) [5]: 8.37% and 5.8% | Population Healthy Nuclei (%) [5]: 81.4% and 83.93% | Population Hoechst High Intensity Objects (%) [5]: 0% | Population Membrane Permeable-Phenotype (%) [5]: 1.14% and 3.72% | Population Mitochondria Different-Phenotype (%) [5]: 9.71% and 2.66% | Population Mitotic Cells (%) [5]: 77.27% and 73.91% | Population Normal (%) [5]: 100% | Population Pyknosed Nuclei (%) [5]: 10.23% and 10.27% | Total Cell Count [5]: 215 and 224 | Population Apoptotic (%) [6]: 23.53% and 19.05% | Population Fragmented Nuclei (%) [6]: 6.48% and 4.4% | Population Healthy Nuclei (%) [6]: 86.64% and 87.2% | Population Hoechst High Intensity Objects (%) [6]: 0% | Population Membrane Permeable-Phenotype (%) [6]: 1.87% and 1.83% | Population Mitotic Cells (%) [6]: 76.47% and 80.95% | Population Normal (%) [6]: 100% | Population Pyknosed Nuclei (%) [6]: 6.88% and 8.4% | Total Cell Count [6]: 247 and 250

COC[C@@H](CC(C)C)NC1=N/C(=C\c2ccc3ncsc3c2)C(=O)N1C
Population Apoptotic (%) [1]: 28.21% and 31.58% | Population Fragmented Nuclei (%) [1]: 27.8% and 24.34% | Population Healthy Nuclei (%) [1]: 58.12% and 69.41% | Population Hoechst High Intensity Objects (%) [1]: 0% | Population Membrane Permeable-Phenotype (%) [1]: 3.73% and 4.27% | Population Mitochondria Different-Phenotype (%) [1]: 9.94% and 6.64% | Population Mitotic Cells (%) [1]: 71.79% and 68.42% | Population Normal (%) [1]: 100% | Population Pyknosed Nuclei (%) [1]: 14.08% and 6.25% | Population Tubulin-Different-Phenotype (%) [1]: 13.66% and 33.18% | Total Cell Count [1]: 277 and 304 | Population Fragmented Nuclei (%) [2]: 75.02% and 85.21% | Population Healthy Nuclei (%) [2]: 17.78% and 11.87% | Population Hoechst High Intensity Objects (%) [2]: 13.82% and 16.56% | Population Membrane Permeable-Phenotype (%) [2]: 4.92% and 5.22% | Population Mitochondria Different-Phenotype (%) [2]: 5.46% and 4.48% | Population Mitotic Cells (%) [2]: 87.84% and 51.52% | Population Normal (%) [2]: 86.18% and 83.44% | Population Pyknosed Nuclei (%) [2]: 7.19% and 2.92% | Population Tubulin-Different-Phenotype (%) [2]: 16.94% and 38.81% | Total Cell Count [2]: 1194 and 1353 | Population Apoptotic (%) [3]: 32.26% and 29.41% | Population Fragmented Nuclei (%) [3]: 28.52% and 23.81% | Population Healthy Nuclei (%) [3]: 60.56% and 70.41% | Population Hoechst High Intensity Objects (%) [3]: 0% | Population Membrane Permeable-Phenotype (%) [3]: 1.16% and 4.83% | Population Mitochondria Different-Phenotype (%) [3]: 10.47% and 6.28% | Population Mitotic Cells (%) [3]: 67.74% and 70.59% | Population Normal (%) [3]: 100% | Population Pyknosed Nuclei (%) [3]: 10.92% and 5.78% | Population Tubulin-Different-Phenotype (%) [3]: 18.02% and 35.27% | Total Cell Count [3]: 284 and 294 | Population Apoptotic (%) [4]: 15.79% and 43.33% | Population Fragmented Nuclei (%) [4]: 73.6% and 85.59% | Population Healthy Nuclei (%) [4]: 21.08% and 11.79% | Population Hoechst High Intensity Objects (%) [4]: 7.03% and 15.44% | Population Membrane Permeable-Phenotype (%) [4]: 6.19% and 3.7% | Population Mitotic Cells (%) [4]: 84.21% and 56.67% | Population Normal (%) [4]: 92.97% and 84.56% | Population Pyknosed Nuclei (%) [4]: 5.32% and 2.62% | Population Tubulin-Different-Phenotype (%) [4]: 36.73% and 51.85% | Total Cell Count [4]: 1153 and 1354 | Population Apoptotic (%) [5]: 32.14% and 52.94% | Population Fragmented Nuclei (%) [5]: 34.66% and 16.78% | Population Healthy Nuclei (%) [5]: 57.39% and 77.27% | Population Hoechst High Intensity Objects (%) [5]: 0% | Population Membrane Permeable-Phenotype (%) [5]: 1.98% and 1.36% | Population Mitochondria Different-Phenotype (%) [5]: 7.43% and 5.43% | Population Mitotic Cells (%) [5]: 67.86% and 47.06% | Population Normal (%) [5]: 100% | Population Pyknosed Nuclei (%) [5]: 7.95% and 5.94% | Total Cell Count [5]: 352 and 286 | Population Apoptotic (%) [6]: 14.55% and 28.57% | Population Fragmented Nuclei (%) [6]: 76.66% and 86.7% | Population Healthy Nuclei (%) [6]: 18.12% and 11% | Population Hoechst High Intensity Objects (%) [6]: 20.81% and 19.66% | Population Membrane Permeable-Phenotype (%) [6]: 13.61% and 14.18% | Population Mitochondria Different-Phenotype (%) [6]: 1.57% and 10.45% | Population Mitotic Cells (%) [6]: 85.45% and 71.43% | Population Normal (%) [6]: 79.19% and 80.34% | Population Pyknosed Nuclei (%) [6]: 5.22% and 2.3% | Population Tubulin-Different-Phenotype (%) [6]: 27.75% and 50.75% | Total Cell Count [6]: 1331 and 1516
